Calls of active or inactive are those of the source.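 How the source made its calls, unless noted: active means viability at or under a set limit in both replicates, limit being median viability minus 3 SD (cut at about 48% in these data, passing the limit was not always enough); inconclusive means at or under the limit in just one replicate; inactive means at or above the limit in both replicates.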
What was measured:
[1] = reducers of endogenous Her2 protein level, primary screen, SKBR3 breast tumor cells, AlphaScreen, ATP viability (AID 461;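 active means Her2 level under about 52% in both replicate screens, with viability over 70% of control, limit read from the data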;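 on Her2 level: lower value means less Her2 protein in the cells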;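 on viability: percent of carrier control wells set as 100% viability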); conditions: 18-24 h, measured here: SKBR3 viability, ATP luminescence, at 10 µM
[2] = target: Receptor tyrosine-protein kinase erbB-2 (Homo sapiens) (UniProt P04626); assay: as above; conditions: 18-24 h, at 10 µM, stronger effect = lower value
Sequence of Receptor tyrosine-protein kinase erbB-2 (Homo sapiens) (P04626 whole entry, looked up): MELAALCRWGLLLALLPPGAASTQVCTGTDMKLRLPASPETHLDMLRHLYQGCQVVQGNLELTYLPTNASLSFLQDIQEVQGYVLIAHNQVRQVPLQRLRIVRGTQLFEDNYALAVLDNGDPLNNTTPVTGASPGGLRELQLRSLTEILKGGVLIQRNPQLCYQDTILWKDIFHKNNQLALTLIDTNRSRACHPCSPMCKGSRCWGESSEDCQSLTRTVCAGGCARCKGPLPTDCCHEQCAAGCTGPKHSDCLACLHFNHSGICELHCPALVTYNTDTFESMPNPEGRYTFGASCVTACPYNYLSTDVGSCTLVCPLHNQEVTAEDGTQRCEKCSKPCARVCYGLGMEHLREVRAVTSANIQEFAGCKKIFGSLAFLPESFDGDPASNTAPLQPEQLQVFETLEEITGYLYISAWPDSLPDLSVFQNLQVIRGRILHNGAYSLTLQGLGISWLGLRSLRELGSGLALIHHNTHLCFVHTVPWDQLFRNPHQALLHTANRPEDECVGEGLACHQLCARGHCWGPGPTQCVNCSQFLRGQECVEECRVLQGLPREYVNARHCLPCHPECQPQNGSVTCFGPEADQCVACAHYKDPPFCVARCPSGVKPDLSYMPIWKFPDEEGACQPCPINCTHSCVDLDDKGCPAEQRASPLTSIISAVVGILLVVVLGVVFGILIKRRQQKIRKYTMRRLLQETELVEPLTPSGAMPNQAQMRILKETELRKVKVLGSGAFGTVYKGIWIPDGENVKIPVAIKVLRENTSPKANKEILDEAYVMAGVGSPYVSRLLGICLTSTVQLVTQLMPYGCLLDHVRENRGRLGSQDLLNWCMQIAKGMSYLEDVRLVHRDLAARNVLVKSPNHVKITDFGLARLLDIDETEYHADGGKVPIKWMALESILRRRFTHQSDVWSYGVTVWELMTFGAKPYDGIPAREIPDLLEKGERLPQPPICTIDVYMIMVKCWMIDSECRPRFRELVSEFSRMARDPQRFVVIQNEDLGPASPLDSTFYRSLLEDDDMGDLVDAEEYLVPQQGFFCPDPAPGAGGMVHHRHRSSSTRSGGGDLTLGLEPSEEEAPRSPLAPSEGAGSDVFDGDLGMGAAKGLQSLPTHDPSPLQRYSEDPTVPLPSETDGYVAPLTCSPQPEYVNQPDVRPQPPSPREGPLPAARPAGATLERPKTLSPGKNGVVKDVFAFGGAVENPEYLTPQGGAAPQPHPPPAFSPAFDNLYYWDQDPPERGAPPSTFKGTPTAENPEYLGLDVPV

[3] = SK-BR-3 cell growth inhibitors, pilot screen, 24 h, human (AID 572;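 active means viability at or below 10% of carrier control in both of two separate runs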;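 further: compound exposure lasted between 18 and 24 h rather than exactly 24 h; 100% = carrier-treated control wells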); conditions: SK-BR-3 viability, CellTiter-Glo luminescence, at 10 µM, stronger effect = lower value
[4] = HUVEC growth inhibition – cell-based, human, primary screen (AID 575;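 active means viability at or below 30% in both replicate assays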;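 further: 100% = median of untreated cell wells with 0.1% DMSO on each plate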); conditions: HUVEC proliferation, CellTiter-Glo luminescence, 72 h; at 10 µM; stronger effect = lower value
Procedure, shortened: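 Test system: primary human umbilical vein endothelial cells; medium: endothelial basal medium with 2% FBS plus growth supplements; dosing: 10 µM compound only; times: 72 h treatment at 37 °C; signal: CTG luminescence; read-out: % viability relative to median vehicle-well signal on each plate; control set: vehicle and MePR control wells; plate: 384-well, collagen-coated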

[5] = growth inhibitors of H69AR lung tumor, primary screen, human, duplicate replicates (AID 580); conditions: H69AR lung tumor cells viability, ATP luminescence, 72 h; at 10 µM; stronger effect = lower value;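 further: 100% = mean luminescence of untreated wells and 0% = no signal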
[6] = reversal of MRP1-mediated doxorubicin resistance, pilot screen, H69AR cells, doxorubicin co-treatment (AID 601;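 active means viability loss from added drug above about 55%, and viability with drug at most 40%, in both replicates, limit read from the data, passing the limit was not always enough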); conditions: CellTiter-Glo, 72 h, at 10 µM; for differential viability (reversal): stronger effect = higher value
[7] = 384-well plate pilot, post-Golgi transport modulator project, inhibition of yeast transport mutant growth (AID 636; in the data active means inhibition above about 31%); conditions: absorbance 615 nm, about 18 h, stronger effect = higher value
[8] = growth suppression of yeast trafficking mutant, preliminary HTS, modulators of trafficking downstream of Golgi apparatus project, 1536-format plate, OD 615 nm (AID 637; in the data active means inhibition above about 30%); conditions: yeast transport mutant growth, absorbance 615 nm, 18 h; stronger effect = higher value
[9] = H69AR cells + 2 uM doxorubicin, measured here: viability with 2 uM doxorubicin, stronger effect = lower value
[10] = H69AR cells, compound alone cytotoxicity

Compound	viability [1]	Her2 level [2]	viability [3]	viability [4]	viability [5]	differential viability (reversal) ([6]; H69AR cells + 2 uM doxorubicin)	viability [6, 9]	viability [6, 10]	inhibition [7]	inhibition [8]
CC(C)N(C(=O)COC(=O)c1ccc(O)cc1)C(C)C	96.5%	87.5% (inactive)	96.5% (inactive)	88.3% (inactive)	97.6% (inactive)	9.85% (inactive)	87.8%	97.6%	0.39% (inactive)	-0.16% (inactive)
N#Cc1ccc(CSc2nnc(-c3cnccn3)o2)cc1	106%	110% (inactive)	106% (inactive)	93.8% (inactive)	106% (inactive)	23.4% (inactive)	82.5%	106%	-0.67% (inactive)	-0.97% (inactive)
Cc1ccc(-n2ncc3c(=O)n(CC(=O)NC4CCCCC4)cnc32)cc1C	105%	108% (inactive)	105% (inactive)	92.7% (inactive)	87.4% (inactive)	1.56% (inactive)	85.8%	87.4%	-3.68% (inactive)	-1.13% (inactive)
CC1CN(c2nc(-c3ccccc3)nc3ccccc23)CC(C)O1 (stereo not given)	91%	134% (inactive)	91% (inactive)	88.2% (inactive)	85.4% (inactive)	4.54% (inactive)	80.9%	85.4%	-3.72% (inactive)	-5.67% (inactive)
COc1ccc(OC)c(C2/C(=C(\O)c3ccc4c(c3)OCCO4)C(=O)C(=O)N2CCCN(C)C)c1 (stereo not given)	102%	76.5% (inactive)	102% (inactive)	111% (inactive)	101% (inactive)	9.38% (inactive)	91.3%	101%	-4.05% (inactive)	-3.81% (inactive)
CCOc1ccc(C(=O)N2CCN(C(=O)c3ccco3)CC2)cc1OCC	110%	85% (inactive)	110% (inactive)	85.8% (inactive)	94.3% (inactive)	0.255% (inactive)	94%	94.3%	-3.47% (inactive)	-0.79% (inactive)
CC(C)C(NC(=O)OCc1ccccc1)C(=O)OCC(=O)NCc1ccco1 (stereo not given)	100%	108% (inactive)	100% (inactive)	86.2% (inactive)	85.3% (inactive)	7.68% (inactive)	77.6%	85.3%	-1.18% (inactive)	-11.3% (inactive)
Cc1ccc(CS(=O)(=O)CCC(=O)NCC2CCCO2)cc1 (stereo not given)	96.5%	106% (inactive)	96.5% (inactive)	116% (inactive)	93.3% (inactive)	2.6% (inactive)	90.7%	93.3%	-7.03% (inactive)	7.5% (inactive)
O=C(NCCC1=CCCCC1)C1CCN(C(=O)Nc2ccccc2)CC1	106%	128% (inactive)	106% (inactive)	91.3% (inactive)	101% (inactive)	5.69% (inactive)	95.7%	101%	-2.21% (inactive)	-2.33% (inactive)
CCOCCn1cnc2sc(C(=O)Nc3nc(C)c(C(=O)OCC)s3)c(C)c2c1=O	110%	81% (inactive)	110% (inactive)	75.7% (inactive)	78% (inactive)	-14.5% (inactive)	92.5%	78%	-1.18% (inactive)	-2.42% (inactive)
CCn1nnc(NC(=O)c2cc3ccccc3o2)n1	103%	103% (inactive)	103% (inactive)	97.2% (inactive)	101% (inactive)	11.5% (inactive)	90%	101%	-4.19% (inactive)	-9% (inactive)
O=C(NCC1CCCO1)c1ccccc1-c1nc(-c2ccc(Cl)cc2)no1 (stereo not given)	78.5%	87.5% (inactive)	78.5% (inactive)	76% (inactive)	95.1% (inactive)	6.99% (inactive)	88.1%	95.1%	-5.68% (inactive)	1.8% (inactive)
COC(=O)c1cc2ccsc2n1Cc1nc(-c2ccc(OC)cc2)oc1C	85.5%	82% (inactive)	85.5% (inactive)	67.5% (inactive)	83.6% (inactive)	-12% (inactive)	95.6%	83.6%	0.13% (inactive)	-4.67% (inactive)
CCCC1(C(=O)OCC)NC(c2ccc(N(C)C)cc2)C2C(=O)N(c3ccc(F)cc3)C(=O)C21 (stereo not given)	90%	97% (inactive)	90% (inactive)	104% (inactive)	112% (inactive)	13.8% (inactive)	98.2%	112%	0% (inactive)	-2.67% (inactive)
Cc1cc(C(=O)NCc2cccnc2)n(-c2ccccc2)n1	93.5%	97% (inactive)	93.5% (inactive)	102% (inactive)	107% (inactive)	14.4% (inactive)	92.9%	107%	-0.93% (inactive)	-6.07% (inactive)
O=C(CCN1C(=O)C2C3C=CC(C3)C2C1=O)NC1CCCc2ccccc21 (stereo not given)	81%	90.5% (inactive)	81% (inactive)	76.7% (inactive)	94.2% (inactive)	6.45% (inactive)	87.7%	94.2%	-1.89% (inactive)	5.57% (inactive)
Cc1ccc(-n2cnnn2)c2cccnc12	95.5%	92% (inactive)	95.5% (inactive)	72.1% (inactive)	101% (inactive)	7.82% (inactive)	93.5%	101%	-5.53% (inactive)	4.83% (inactive)
CC(C(=O)Nc1ccccc1-c1ccccc1)N1CCN(C(=O)c2ccco2)CC1 (stereo not given)	91.5%	95% (inactive)	91.5% (inactive)	96.2% (inactive)	74.1% (inactive)	8.3% (inactive)	65.8%	74.1%	-6.18% (inactive)	0.32% (inactive)
CC(C)Cn1c(=O)c(C(=O)Nc2ccccc2S(N)(=O)=O)c(O)c2ccccc21	118%	91.5% (inactive)	118% (inactive)	62.9% (inactive)	16.1% (active)	-11.4% (inactive)	27.5%	16.1%	10.3% (inactive)	8.67% (inactive)
CC(C)C(=O)Nc1cccc(NC(=O)c2cccnc2)c1	102%	98.5% (inactive)	102% (inactive)	107% (inactive)	97.9% (inactive)	-1.67% (inactive)	99.6%	97.9%	-2.63% (inactive)	4.1% (inactive)
Cc1nc2nc(Cc3ccccc3)[nH]n2c(=O)c1Cc1ccccc1	117%	104% (inactive)	117% (inactive)	96.6% (inactive)	96.2% (inactive)	8.81% (inactive)	87.4%	96.2%	-0.53% (inactive)	1.64% (inactive)
O=c1sc(Nc2ccccc2)nc2ccsc12	96.5%	47% (active)	96.5% (inactive)	60.4% (inactive)	75.9% (inactive)	-2.11% (inactive)	78%	75.9%	-8.16% (inactive)	-3% (inactive)
Cn1c2c(c(=O)n(C)c1=O)C(c1cccc(Br)c1)C1C(=O)c3ccccc3C1=N2 (stereo not given)	103%	97.5% (inactive)	103% (inactive)	72.5% (inactive)	40.6% (active)	5.16% (inactive)	35.4%	40.6%	0.27% (inactive)	1.43% (inactive)
O=C(COC(=O)C1CC1)c1c[nH]c2ccccc12	93.5%	107% (inactive)	93.5% (inactive)	105% (inactive)	115% (inactive)	14.9% (inactive)	100%	115%	3.24% (inactive)	-11.3% (inactive)
CC(=O)Oc1ccc(CCC(C)OC(C)=O)cc1 (stereo not given)	101%	92% (inactive)	101% (inactive)	93.2% (inactive)	99.7% (inactive)	2.78% (inactive)	96.9%	99.7%	-6.13% (inactive)	-1.13% (inactive)
CC(C)CCNC(=O)CCNS(=O)(=O)c1ccc(Cl)cc1	110%	95% (inactive)	110% (inactive)	99.7% (inactive)	94.1% (inactive)	-0.295% (inactive)	94.4%	94.1%	-1.71% (inactive)	-4.03% (inactive)
COCCNC(=O)CSc1nc(-c2ccc(OC)c(OC)c2)cc(C(F)(F)F)n1	98.5%	94% (inactive)	98.5% (inactive)	101% (inactive)	89% (inactive)	-11.1% (inactive)	100%	89%	1.84% (inactive)	-2.3% (inactive)
O=C(O)c1cc(-c2ccccc2Cl)n[nH]1	92%	93.5% (inactive)	92% (inactive)	95.6% (inactive)	81% (inactive)	1.79% (inactive)	79.2%	81%	-2.34% (inactive)	2.38% (inactive)

Source: PubChem BioAssay
